Screens deposited in PubChem by several laboratories.
NR3A LBD binder – NR3A (human) ligand-binding domain modulation; AID 1259313; actives 2.5% (n = 340,000); Tm shift relative to glycine control, % at 25 µM; NR3A LBD differential scanning fluorimetry, Tm shift; 0% = protein alone, 100% = glycine-bound protein;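 active = melting temperature shift of at least 10% of the positive control shift, at one fixed dose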
CHOP inh – CHOP inhibition in unfolded protein response | CHO-K1 CHOP-promoter luciferase, tunicamycin-induced, 15-18 h | AID 2732 | inhibition, % at 10 µM | actives 3.8% (n = 220,000);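 active = compounds that reduced the stress-induced luciferase reporter signal by more than about 70% of percent inhibition, limit read from the data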
EBV gp42 inh – inhibitors of Epstein-Barr virus glycoprotein 42; inhibition, % (tested at 21.74 µM); actives 0.42% (n = 220,000); AID 1085; Fluorescence polarization binding assay, mP read-out; in the data active = inhibition above about 50%
Target sequence (Q1HVG2 whole entry, looked up): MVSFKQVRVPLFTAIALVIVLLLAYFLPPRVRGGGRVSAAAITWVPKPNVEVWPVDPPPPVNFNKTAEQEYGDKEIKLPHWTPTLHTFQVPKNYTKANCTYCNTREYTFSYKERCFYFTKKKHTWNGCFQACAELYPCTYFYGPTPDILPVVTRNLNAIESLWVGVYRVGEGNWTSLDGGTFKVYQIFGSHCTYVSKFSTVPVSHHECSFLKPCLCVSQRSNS
MPTP inh – permeability transition pore inhibition. isolated mouse mitochondria, Ca2+ swelling absorbance, 30 min. inhibition, % at 10 µM. actives 1.4% (n = 360,000). AID 602449;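 active = inhibition of 50% or more, scaled per plate between neutral and stimulator controls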
TbMetRS inhib – Trypanosoma brucei MetRS inhibition; inhibition, % at 11.9 µM; AID 624268; purified T. brucei MetRS, ATP depletion, Kinase-Glo luminescence; actives 0.4% (n = 360,000);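 active = inhibition above a per-plate cutoff of the control wells' mean inhibition plus 3 SD, cut at about 5.5% in these data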
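Measured by: Kinase-Glo luciferase luminescence reporting remaining unconsumed ATP. Material: purified T. brucei MetRS enzyme. Doses: 11.9 µM compound single dose, 0.9% DMSO. Medium: HEPES buffer containing pyrophosphatase, BSA, spermine, DTT. Times: 15 min preincubation, 2 h reaction, all 25 °C. Reagent: methionine, ATP and bulk E. coli tRNA.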
WT yeast gro inh – growth inhibition of WT yeast, mitochondrial fusion screen. actives 2.1% (n = 190,000). inhibition, % at 10 µM. mitochondrial fusion phenotypic screen, WT strain. AID 1362; in the data active = inhibition above about 58%; tested in S. cerevisiae
A number is an active result; i = inactive; nt = no result given. In the library only some 6.4% were active in any assay of this set; here they are far more common.

SMILES	NR3A LBD binder	CHOP inh	EBV gp42 inh	MPTP inh	TbMetRS inhib	WT yeast gro inh
COc1cccc(-c2ccc(CN3C(C(C)C)C(=O)N(Cc4cn(CCC5OCCO5)nn4)CCS3(=O)=O)cc2)c1OC (configuration not stated)	nt	nt	nt	i	i	nt
O=C(CSc1ccc2nnc(-c3ccccn3)n2n1)Nc1ccc(F)cc1	i	nt	nt	i	i	nt
CCOC(=O)C1=C(C)NC(SC(C)=O)=NC1c1ccc(OC(C)=O)c(OC)c1 (configuration not stated)	i	i	i	i	i	76.0
Cc1ccc2nc(NC(=O)c3ccc(S(=O)(=O)N4CCCc5ccccc54)cc3)sc2c1	i	76	i	i	i	i
Cc1ccc2c(C)nc(N/C(N)=N/S(=O)(=O)c3ccccc3)nc2c1	i	nt	nt	i	i	nt
CC(C)c1ccccc1NC(=O)COC(=O)CCN1C(=O)/C(=C\C=C\c2ccccc2)SC1=S	i	75.5	i	i	i	i
COc1ccc(C(=O)CCC(=O)Nc2cccc(Cl)c2)cc1	i	i	i	i	i	i
CCC1(c2ccc(OC)cc2)NC(=O)N(CC(=O)N2CCc3ccccc32)C1=O (configuration not stated)	i	nt	nt	i	i	nt
Cc1cccn2c(=O)c3cc(C(=O)NCc4ccco4)c(=N)n(CCOCCO)c3nc12	i	i	75	i	i	i
CC1(C)CC(=O)C=C(C(=O)NC2CCCc3c2cnn3-c2cc(F)cc(F)c2)O1 (configuration not stated)	i	nt	nt	i	i	nt
O=C(Nc1ccccc1)c1ccc(F)c(S(=O)(=O)N2CCOCC2)c1	i	i	i	i	i	i
COc1ccc(C(c2nnnn2C2CCCC2)N2CCN(C3CCCC3)CC2)cc1OC (configuration not stated)	11	i	i	i	i	i
NC1=NC(=O)/C(=C/c2ccccc2OCC(=O)Nc2ccc(F)cc2)S1	i	nt	nt	i	i	nt
Cc1cccc(N2CCN(C(=O)Cn3cccc3C(=O)c3ccccc3)CC2)c1C	i	71.0	i	i	i	i
Cc1sc2ncnc(N3CCC(C(=O)Nc4ccc(OC(F)F)c(Cl)c4)CC3)c2c1C	10	nt	nt	i	i	nt
Cc1ccn2c(=O)nc(SCC(=O)N3CCC(C)CC3)nc2c1	i	nt	nt	i	i	nt
CC1(C)Cc2c(cnn2-c2ccc(F)cc2)C(NC(=O)Cn2cncn2)C1 (configuration not stated)	i	nt	nt	i	i	nt
COc1ccccc1C(=O)Nc1ccccc1C(=O)N1C(C)CCCC1C (configuration not stated)	i	i	i	i	i	i
CNC[C@@H]1Oc2ccc(NC(=O)Nc3ccccc3)cc2C(=O)N([C@@H](C)CO)C[C@H]1C	i	nt	nt	i	i	nt
c1ccc(C2=Nc3ccccc3OC2)cc1	i	i	i	i	i	i
O=C(C1=NN[C@@H]2C(=O)N(c3cccc(C(F)(F)F)c3)C(=O)[C@H]12)C(c1ccccc1)c1ccccc1	15.5	i	i	i	i	i
O=C(CSc1nc(-c2ccc(F)cc2)cs1)Nc1ccccn1	12.6	i	i	i	i	i
NC(=O)CC(NC(=O)Cc1ccc(Br)cc1)c1ccc(N2CCC(Cc3ccccc3)CC2)c([N+](=O)[O-])c1 (configuration not stated)	i	96	i	i	i	nt
COc1ccc(C(=O)c2sc3nc(C)cc(-c4cccs4)c3c2N)cc1OC	i	i	61	i	i	i
Cc1ccc(NC(=O)CSc2nnc(-c3ccccc3C)o2)cc1C	i	70.1	i	i	i	i
SMILES	NR3A LBD binder	CHOP inh	EBV gp42 inh	MPTP inh	TbMetRS inhib	WT yeast gro inh
CN(CC(=O)NCc1ccco1)S(=O)(=O)c1ccc2c(c1)n(C)c(=O)c(=O)n2C	i	i	i	i	i	i
Cc1ccc(/C=N/NC(=O)c2nnn(-c3nonc3N)c2CSc2ccc(Cl)cc2)cc1	26	i	i	i	i	i
COc1ccc(C(=O)NCCCN2CCOCC2)cc1	i	nt	nt	i	i	nt
COc1ccc(C2=NN(C(=O)CSc3nc(=O)n4cc(C)ccc4n3)C(c3ccc(C)cc3)C2)cc1 (configuration not stated)	i	nt	nt	i	i	nt
CCC1Oc2ccc(C)cc2N(CC(=O)NCCCN2CCCCC2C)C1=O (configuration not stated)	i	nt	nt	i	i	nt
Cn1cc([N+](=O)[O-])c(C(=O)Nc2ccc(-c3nc4ccccc4[nH]3)cc2)n1	19	i	i	i	i	i
Cc1cccc(NC(=O)c2ccc(S(=O)(=O)N(C)C)cc2)c1	i	i	i	i	i	i
Clc1ccc(Cn2c(-c3cccnc3Cl)nc3ccccc32)c(Cl)c1	i	i	i	i	i	i
COCCNC(=S)N(CCc1c(C)[nH]c2ccc(Cl)cc12)Cc1cccs1	i	i	i	i	i	74
CC(=O)NNc1ccc(C(F)(F)F)cc1[N+](=O)[O-]	i	i	i	i	i	i
COc1ccc(-c2cc(=O)c3cc(OC)ccc3o2)cc1	i	78	i	i	i	i
CCC/C=N/Nc1nc2ccccc2s1	i	i	i	i	i	i
CC1=CCP(=O)(c2ccccc2)C1 (configuration not stated)	i	72.3	i	i	i	i
CCSC1=N/C(=C\c2ccc(C(=O)O)cc2)C(=O)S1	20	i	i	i	i	i
O=c1[nH]c(/C=C/c2ccccc2F)nc2ccccc12	38.5	nt	nt	i	i	nt
C/C=C/C=C/[C@H]1Cc2cc(O)cc(O)c2O1	nt	i	53.8	nt	nt	nt
C[C@H](Cc1ccc(O)c(O)c1)[C@@H](C)Cc1ccc(O)c(O)c1	nt	i	nt	nt	nt	nt
CC(=O)c1ccc(O)c(CC=C(C)C)c1O	i	nt	nt	i	i	nt
CCSc1ncc(/C=N/Nc2ccc([N+](=O)[O-])cc2)n1C	i	78	i	i	i	i
CCOc1ccc2nc(SCC(=O)c3ccccc3)sc2c1	i	94	i	i	i	i
CC(=O)Nc1ccc(/C=C/c2ccc3c([N+](=O)[O-])cccc3n2)cc1	i	i	i	i	i	i
C=CCSc1nc2c(c(C3CC=CCC3)c1C#N)CCC2 (configuration not stated)	i	i	i	i	i	61
CCC(=O)OCCn1c(=O)c2ccccc2c2ccccc2c1=O	i	i	i	i	i	i
O=C(CSc1nnc(-c2ccccc2Br)o1)N1CCN(C(=O)c2ccco2)CC1	i	i	i	i	i	i
Cc1ccsc1-c1n[nH]c(=S)n1CC(C)C	i	i	i	i	i	i
SMILES	NR3A LBD binder	CHOP inh	EBV gp42 inh	MPTP inh	TbMetRS inhib	WT yeast gro inh
N#Cc1c(SCC(=O)OCc2ccccc2)nsc1SCC(=O)OCc1ccccc1	i	i	i	i	i	i
O=C1NC[C@@H](CCCCN2C[C@H](Cc3ccc(O)cc3)N(Cc3ccccc3)C(=O)C2=O)N(Cc2ccccc2)C1=O	nt	nt	nt	i	i	nt
COc1ccc(C2C(C#N)=C(C)NC3=C2S(=O)(=O)c2ccccc23)cc1 (configuration not stated)	i	i	i	i	i	58.2
O=C(CN1CCOCC1)Nc1cc(C(F)(F)F)ccc1Cl	i	i	i	i	i	nt
CCOC(=O)/C(=N\Nc1ccc(OC)cc1)c1csc(Nc2ccccc2)n1	i	i	i	i	i	i
COc1cc(OC)nc(Oc2ccccc2C(=O)Oc2ccc(F)cc2Cl)n1	i	i	i	i	i	69
CCN(CC)S(=O)(=O)c1ccc2oc(C(=O)O)c(C)c2c1	12.8	i	i	i	i	i
O=C(Nc1nc(-c2cccs2)c(C(=O)C(F)(F)F)s1)c1ccco1	i	i	i	i	i	i
